Data: ChEMBL document CHEMBL1125251, “4'-Hydroxy-3-methoxyflavones with potent antipicornavirus activity” (J Med Chem, 1991)
In brackets after ≈: the same amount, converted by molar mass. Activity calls are given as the source filed them. The calls are words filed in the database; no cut-off is given here.

Columns and labels:
[1] = tested on: Enterovirus C; experiment: The ratio of the poliovirus viral titer of the virus control (reduction factor) to the viral titer in the presence of the maximal non-toxic dose (RF MNTD); assay type: functional
Outline: (§1)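 Poliovirus type 1 Brunhilde 1A/S3 in Vero monolayers. Serial 10-fold virus dilutions adsorbed 1 h at 37 °C, then serial 2-fold compound dilutions were added. Incubated at 37 °C and scored for CPE by light microscopy, with a 3-day readout. Titer reduction is control/treated TCD50/mL. ED99 is the minimum concentration inhibiting 99% of virus. Virus, cell and compound controls were included.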

[2] = tested on: Enterovirus C; experiment: Minimum drug concentration at which 99% of the polio virus is inhibited; NA= not active; assay type: functional, organism-based; outline: as §1
[3] = tested on: Enterovirus C; experiment: Maximal non-toxic dose (MNTD) that shows antiviral activity.; assay type: functional
Outline: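 End-point titration. Poliovirus type 1 Brunhilde was run in Vero cells at 37 °C with a 3-day read. Rhinovirus 15 was run in human skin fibroblasts at 33 °C with a 7-day read. Monolayers got serial 10-fold virus dilutions and adsorbed 1 h at 37 °C, then serial 2-fold compound dilutions (DMSO stock in maintenance medium). CPE was read by light microscopy. RF = control titer (TCD50/mL) / titer at maximal nontoxic dose.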

[4] = Cytotoxic dose at which 50% growth of normal cells is inhibited; assay type: cell-based; settings: chlorocebus sabaeus, Vero cells; read-out: CyD50
Outline: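 Cell-growth cytotoxicity in Vero cells or human skin fibroblasts. Serial 2-fold dilutions in M-199 with 6% newborn calf serum were added in quadruplicate to 10⁶ cells and held 6 days at 37 °C. Cells were trypsinized, counted and reseeded with compound, repeated five times. Generation time was calculated per concentration. CyD50 = lowest concentration at least doubling generation time versus untreated cells.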

[5] = tested on: Enterovirus C; experiment: Minimal dose which produces titer reduction at 10 ug/mL (mD RF10e3); assay type: functional
[6] = tested on: Enterovirus C; experiment: Minimum drug concentration at which 99% of the polio virus is inhibited; assay type: functional; outline: as §1
[7] = tested on: Human rhinovirus sp.; experiment: Minimum drug concentration at which 99% of the rhino virus is inhibited.; assay type: functional
Outline: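 End-point titration with rhinovirus type 15 on human skin fibroblast monolayers. Cells were infected with serial 10-fold virus dilutions and allowed 1 h adsorption at 37 °C. Serial 2-fold compound dilutions were then added and plates incubated at 33 °C. CPE was read daily by light microscopy for at least 1 week, titres as TCD50/mL. ED99 = minimum concentration inhibiting 99% of virus.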

[8] = Therapeutic Index measured as the ratio of CyD50(polio) / ED99(polio) values; assay type: organism-based; settings: enterovirus c; read-out: Therapeutic index 99
Outline: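 TI99 = CyD50/ED99 for poliovirus. ED99 came from end-point titration in Vero cells at 37 °C over 3 days. CyD50 came from Vero cell growth: 10⁶ cells were given serial 2-fold compound dilutions in quadruplicate for 6 days at 37 °C, then trypsinized, counted and reseeded, repeated five times. Generation time was calculated per concentration.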

[9] = Therapeutic Index measured as the ratio of CyD50 (rhino) / ED99 (rhino) values.; settings: read-out: Therapeutic index 99
Outline: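 TI99 = CyD50/ED99 for rhinovirus 15. ED99 came from end-point titration in human skin fibroblasts at 33 °C over 7 days. CyD50 came from fibroblast growth: 10⁶ cells were given serial 2-fold compound dilutions in quadruplicate for 6 days at 37 °C, then counted and reseeded, repeated five times. Generation time was calculated per concentration.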

[10] = tested on: Human rhinovirus sp.; experiment: Cytotoxic dose at which 50% growth of normal cells is inhibited against rhino virus infection.; assay type: functional
Outline: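 Human skin fibroblasts, 10⁶ cells per flask, given serial 2-fold dilutions in quadruplicate in M-199 with 6% newborn calf serum and held 6 days at 37 °C. Cells were trypsinized, counted in a chamber and reseeded with compound over five repeat cycles. CyD50 = lowest concentration at least doubling cell generation time relative to untreated control.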

[11] = tested on: Enterovirus C; experiment: Minimum drug concentration at which 99% of the polio virus is inhibited; NA= Not active; assay type: functional, organism-based; outline: as §1

COc1ccc(-c2oc3ccc(Cl)cc3c(=O)c2OC)cc1
Reduction factor [1]: 1 | ED99 [2]: inactive | Max non-toxic dose [3]: 25 µg/mL | CC50 [4]: 20 µg/mL (≈ 63.1 µM)

COc1c(-c2ccc(Cl)cc2)oc2ccc(Cl)cc2c1=O
Reduction factor [1]: 1 | ED99 [2]: inactive | Max non-toxic dose [3]: 25 µg/mL | CC50 [4]: 20 µg/mL (≈ 62.3 µM)

COc1c(-c2ccc(O)cc2)oc2cc(O)ccc2c1=O
Minimal dose [5]: 4 µg/mL | ED99 [6]: 1 µg/mL | Max non-toxic dose [3]: 5 µg/mL | CC50 [4]: 15 µg/mL (≈ 52.8 µM) | ED99 [7]: 25 µg/mL | selectivity ratio [8]: 15 | selectivity ratio [9]: 1 | CyD50 [10]: 25 µg/mL

COc1ccc(-c2oc3cc(Cl)ccc3c(=O)c2OC)cc1
Reduction factor [1]: 1 | ED99 [2]: inactive | Max non-toxic dose [3]: 100 µg/mL | CC50 [4]: > 200 µg/mL

COc1ccc2c(=O)c(OC)c(-c3ccc(O)cc3)oc2c1
Minimal dose [5]: 2.5 µg/mL | ED99 [6]: 2.5 µg/mL | Max non-toxic dose [3]: 50 µg/mL | CC50 [4]: > 50 µg/mL | ED99 [7]: 10 µg/mL | selectivity ratio [8]: > 20 | selectivity ratio [9]: > 5 | CyD50 [10]: >50 µg/mL

COc1c(-c2ccc(O)cc2)oc2ccc(C(C)C)cc2c1=O
ED99 [6]: 5 µg/mL | Max non-toxic dose [3]: 5 µg/mL | CC50 [4]: 10 µg/mL (≈ 32.2 µM) | ED99 [7]: 10 µg/mL | selectivity ratio [8]: 2 | selectivity ratio [9]: 1 | CyD50 [10]: 10 µg/mL

COc1cc(O)c2c(=O)c(OC)c(-c3ccc(O)cc3)oc2c1 [KUMATAKENIN]
Reduction factor [1]: 1000000 | Minimal dose [5]: 0.3 µg/mL | ED99 [6]: 0.3 µg/mL | Max non-toxic dose [3]: 100 µg/mL | CC50 [4]: 100 µg/mL (≈ 318 µM) | ED99 [7]: 2.5 µg/mL | selectivity ratio [8]: 333 | selectivity ratio [9]: 40 | CyD50 [10]: 100 µg/mL

COc1c(-c2ccc(O)cc2)oc2cc(C)ccc2c1=O
Minimal dose [5]: 4 µg/mL | ED99 [6]: 2 µg/mL | Max non-toxic dose [3]: 25 µg/mL | CC50 [4]: 25 µg/mL (≈ 88.6 µM) | ED99 [7]: 25 µg/mL | selectivity ratio [8]: 12.5 | selectivity ratio [9]: 1 | CyD50 [10]: 25 µg/mL

COc1c(-c2ccc(O)cc2)oc2cccc(O)c2c1=O
Reduction factor [1]: 10000 | Minimal dose [5]: 1.5 µg/mL | ED99 [6]: 0.5 µg/mL | Max non-toxic dose [3]: 5 µg/mL | CC50 [4]: 25 µg/mL (≈ 87.9 µM) | ED99 [7]: 1 µg/mL | selectivity ratio [8]: 50 | selectivity ratio [9]: 5 | CyD50 [10]: 5 µg/mL

COc1c(-c2ccc(O)cc2)oc2cc(I)ccc2c1=O
Reduction factor [1]: 10000 | Minimal dose [5]: 10 µg/mL | ED99 [6]: 4 µg/mL | Max non-toxic dose [3]: 10 µg/mL | CC50 [4]: 20 µg/mL (≈ 50.7 µM) | ED99 [7]: <1000 µg/mL | selectivity ratio [8]: 5 | CyD50 [10]: 20 µg/mL

COc1c(-c2ccc(Cl)cc2)oc2cc(Cl)ccc2c1=O
Reduction factor [1]: 1 | ED99 [2]: inactive | Max non-toxic dose [3]: 25 µg/mL | CC50 [4]: 20 µg/mL (≈ 62.3 µM)

COc1cc(OC)c2c(=O)c(OC)c(-c3ccc(O)cc3)oc2c1
Reduction factor [1]: 100000 | Minimal dose [5]: 5 µg/mL | ED99 [6]: 10 µg/mL | Max non-toxic dose [3]: 100 µg/mL | CC50 [4]: 100 µg/mL (≈ 305 µM) | ED99 [7]: 20 µg/mL | selectivity ratio [8]: 10 | selectivity ratio [9]: 5 | CyD50 [10]: 100 µg/mL

COc1cc2oc(-c3ccc(O)cc3)c(OC)c(=O)c2c(O)c1OC [PENDULETIN]
Reduction factor [1]: 1000000 | Minimal dose [5]: 0.1 µg/mL | ED99 [6]: 0.2 µg/mL | Max non-toxic dose [3]: 100 µg/mL | CC50 [4]: 100 µg/mL (≈ 290 µM) | ED99 [7]: 10 µg/mL | selectivity ratio [8]: 500 | selectivity ratio [9]: 1 | CyD50 [10]: 10 µg/mL

COc1cc(O)c2c(=O)c(OC)c(-c3ccc(O)cc3)oc2c1OC
Reduction factor [1]: 1000000 | Minimal dose [5]: 0.3 µg/mL | ED99 [6]: 0.25 µg/mL | Max non-toxic dose [3]: 25 µg/mL | CC50 [4]: > 100 µg/mL | ED99 [7]: 0.5 µg/mL | selectivity ratio [8]: 400 | selectivity ratio [9]: > 200 | CyD50 [10]: >100 µg/mL

COc1cc(O)c2c(=O)c(OC)c(-c3ccc(O)c(O)c3)oc2c1OC
Reduction factor [1]: 100000 | Minimal dose [5]: 0.5 µg/mL | ED99 [6]: 0.2 µg/mL | Max non-toxic dose [3]: 10 µg/mL | CC50 [4]: > 5 µg/mL | ED99 [7]: 2 µg/mL | selectivity ratio [8]: 25 | selectivity ratio [9]: 10 | CyD50 [10]: 20 µg/mL

COc1c(-c2ccc(O)cc2)oc2cccc(OC)c2c1=O
Minimal dose [5]: 5 µg/mL | ED99 [6]: 10 µg/mL | Max non-toxic dose [3]: 10 µg/mL | CC50 [4]: 150 µg/mL (≈ 503 µM) | ED99 [7]: 15 µg/mL | selectivity ratio [8]: 15 | selectivity ratio [9]: 10 | CyD50 [10]: 150 µg/mL

COc1c(-c2ccc(O)cc2)oc2ccc(O)cc2c1=O
Minimal dose [5]: 5 µg/mL | ED99 [6]: 2 µg/mL | Max non-toxic dose [3]: 10 µg/mL | CC50 [4]: 3 µg/mL (≈ 10.6 µM) | ED99 [7]: 10 µg/mL | selectivity ratio [8]: 1.5 | selectivity ratio [9]: 1.5 | CyD50 [10]: 15 µg/mL

COc1c(-c2ccc(O)cc2)oc2cc(O)cc(C)c2c1=O
Reduction factor [1]: 100000 | Minimal dose [5]: 0.05 µg/mL | ED99 [6]: 0.1 µg/mL | Max non-toxic dose [3]: 10 µg/mL | CC50 [4]: 15 µg/mL (≈ 50.3 µM) | ED99 [7]: 1 µg/mL | selectivity ratio [8]: 150 | selectivity ratio [9]: 15 | CyD50 [10]: 15 µg/mL

COc1c(-c2ccc(O)cc2)oc2cc(Cl)ccc2c1=O
Reduction factor [1]: 10000 | Minimal dose [5]: 20 µg/mL | ED99 [6]: 7 µg/mL | Max non-toxic dose [3]: 100 µg/mL | CC50 [4]: 100 µg/mL (≈ 330 µM) | ED99 [7]: 25 µg/mL | selectivity ratio [8]: 14.3 | selectivity ratio [9]: 4 | CyD50 [10]: 100 µg/mL

COc1c(-c2ccc(O)cc2)oc2ccc([N+](=O)[O-])cc2c1=O
ED99 [11]: inactive | Max non-toxic dose [3]: 50 µg/mL | CC50 [4]: > 0.1 µg/mL
